Measured values published in ChEMBL document CHEMBL2321843, “Opioid peptidomimetics: leads for the design of bioavailable mixed efficacy μ opioid receptor (MOR) agonist/δ opioid receptor (DOR) antagonist ligands” (J Med Chem, 2013).
pEC50, pKi: −log10 of the molar value. The source made the active and inactive calls.

Experiments:
[1] = molecular target: T1, Delta-type opioid receptor (Rattus norvegicus, UniProt P33533); experiment: Agonist activity at rat DOR expressed in rat C6 cells assessed as stimulation of [35S]GTPgammaS binding after 1 hr by liquid scintillation counting analysis; assay type: functional, cell-based
[2] = molecular target: T2, Kappa-type opioid receptor (Homo sapiens, UniProt P41145); assay type: functional, cell-based, CHO; conditions: for EC50: cho
[3] = molecular target: Mu-type opioid receptor (Rattus norvegicus) (UniProt P33535); experiment: Agonist activity at rat MOR expressed in rat C6 cells assessed as stimulation of [35S]GTPgammaS binding at 10 uM after 1 hr by liquid scintillation counting analysis relative to DAMGO; assay type: functional, cell-based
[4] = molecular target: T2, Kappa-type opioid receptor; assay type: cell-based, CHO
[5] = molecular target: Delta-type opioid receptor (Rattus norvegicus) (UniProt P33533); conditions: C6
[6] = molecular target: T1, Delta-type opioid receptor; experiment: Displacement of [3H]diprenorphine from rat DOR expressed in rat C6 cells after 1 hr by liquid scintillation counting analysis; assay type: cell-based
[7] = molecular target: Delta-type opioid receptor (Rattus norvegicus) (UniProt P33533); experiment: Agonist activity at rat DOR expressed in rat C6 cells assessed as stimulation of [35S]GTPgammaS binding at 10 uM after 1 hr by liquid scintillation counting analysis relative to DPDPE; assay type: functional, cell-based
[8] = molecular target: T3, Mu-type opioid receptor (Rattus norvegicus, UniProt P33535); experiment: Agonist activity at rat MOR expressed in rat C6 cells assessed as stimulation of [35S]GTPgammaS binding after 1 hr by liquid scintillation counting analysis; assay type: functional, cell-based
[9] = molecular target: T2, Kappa-type opioid receptor; conditions: CHO, 10 uM
[10] = molecular target: T3, Mu-type opioid receptor; experiment: Displacement of [3H]diprenorphine from rat MOR expressed in rat C6 cells after 1 hr by liquid scintillation counting analysis; assay type: cell-based
[11] = system: Mus musculus; experiment: Antinociceptive activity in C57BL/6 mouse assessed as duration of maximal activity at 10 mg/kg, ip by warm water tail withdrawal assay; assay type: functional; conditions: route intraperitoneal
Method in brief: (§1)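 Male C57BL/6 mice given a single ip dose of 10 mg/kg. Tail-withdrawal latency (50 °C water, 20 s cutoff) measured at varying times after dosing to build a time course.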

[12] = system: Mus musculus; experiment: Antinociceptive activity in ip dosed C57BL/6 mouse assessed as tail withdrawal latency after 30 mins by warm water tail withdrawal assay; assay type: functional
[13] = system: Mus musculus; experiment: Antinociceptive activity in C57BL/6 mouse assessed as tail withdrawal latency at 3.2 to 32 mg/kg, ip after 30 mins by warm water tail withdrawal assay in presence of opioid antagonist naltrexone; assay type: functional, organism-based
Method in brief: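 Male C57BL/6 mice pretreated ip with naltrexone 1 mg/kg, 30 min before testing. Cumulative ip dosing to totals of 3.2, 10 and 32 mg/kg at 30 min intervals, with latency read 30 min after each injection. Tail tip immersed in 50 °C water, 20 s cutoff.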

[14] = system: Mus musculus; experiment: Antinociceptive activity in C57BL/6 mouse assessed as increase in duration of maximal activity at 10 mg/kg, ip by warm water tail withdrawal assay; assay type: functional, organism-based; set-up: dose 10 mg/kg; method in brief: as §1

T2 sequence (P41145 whole entry): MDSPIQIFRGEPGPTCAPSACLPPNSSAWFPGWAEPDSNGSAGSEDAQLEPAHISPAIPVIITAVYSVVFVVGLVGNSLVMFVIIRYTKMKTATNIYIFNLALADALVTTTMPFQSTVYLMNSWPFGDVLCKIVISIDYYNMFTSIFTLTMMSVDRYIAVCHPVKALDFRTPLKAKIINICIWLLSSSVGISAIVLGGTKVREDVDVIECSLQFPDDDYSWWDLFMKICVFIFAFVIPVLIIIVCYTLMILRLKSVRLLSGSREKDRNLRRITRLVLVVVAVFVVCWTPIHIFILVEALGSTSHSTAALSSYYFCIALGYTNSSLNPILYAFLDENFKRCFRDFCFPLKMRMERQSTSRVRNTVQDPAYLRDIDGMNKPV
Chain of Mu-type opioid receptor (Rattus norvegicus) (P33535 whole entry): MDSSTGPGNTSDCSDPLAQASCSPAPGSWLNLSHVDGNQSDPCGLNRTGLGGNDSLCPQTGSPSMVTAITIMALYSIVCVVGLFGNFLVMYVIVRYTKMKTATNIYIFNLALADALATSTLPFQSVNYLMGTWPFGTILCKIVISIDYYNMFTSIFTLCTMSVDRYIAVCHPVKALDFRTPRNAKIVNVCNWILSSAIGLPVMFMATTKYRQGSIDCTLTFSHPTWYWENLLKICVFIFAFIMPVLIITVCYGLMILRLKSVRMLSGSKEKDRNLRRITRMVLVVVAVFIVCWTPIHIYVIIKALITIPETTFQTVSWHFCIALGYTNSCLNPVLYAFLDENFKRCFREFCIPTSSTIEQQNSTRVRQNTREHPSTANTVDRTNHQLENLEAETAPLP
T1 sequence (P33533 whole entry): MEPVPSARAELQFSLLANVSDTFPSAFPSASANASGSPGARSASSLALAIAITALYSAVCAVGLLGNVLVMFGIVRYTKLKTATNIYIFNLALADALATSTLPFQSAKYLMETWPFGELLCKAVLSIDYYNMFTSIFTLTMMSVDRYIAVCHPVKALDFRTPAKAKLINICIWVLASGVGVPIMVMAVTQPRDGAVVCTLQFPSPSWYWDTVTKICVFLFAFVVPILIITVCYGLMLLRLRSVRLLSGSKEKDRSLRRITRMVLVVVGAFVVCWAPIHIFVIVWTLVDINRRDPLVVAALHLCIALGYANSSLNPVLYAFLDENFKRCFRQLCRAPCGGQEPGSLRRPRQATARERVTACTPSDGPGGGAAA
T3 sequence (P33535 whole entry): as the sequence (P33535 whole entry) above
Chain of Delta-type opioid receptor (Rattus norvegicus) (P33533 whole entry): as the sequence (P33533 whole entry) above

Q: Which results are given for `Cc1cc(O)cc(C)c1C[C@H](N)C(=O)N[C@@H]1CCNc2ccc(CCc3ccccc3)cc21`?
A: EC50 [1]: Not Active; EC50 [2]: Not Active; Emax [3]: 45%

Q: With `Cc1cc(O)cc(C)c1C[C@H](N)C(=O)N[C@@H]1CCNc2ccc(Cc3ccc4ccccc4c3)cc21` as the compound, how does the pKi [4] read?
A: The pKi was 7.27.

Q: What about the EC50 [1] of the same compound?
A: Its EC50 is “Not Active”.

Q: What about the EC50 [2] of the same compound?
A: Its EC50 is “Not Active”.

Q: What about the Emax [3] of the same compound?
A: The Emax was 96%.

Q: What about the Ke [5] of the same compound?
A: Its Ke is 34.3 nM.

Q: And the pKi [6]?
A: The pKi was 8.00.

Q: For `Cc1cc(O)cc(C)c1C[C@H](N)C(=O)N[C@@H]1CCNc2ccc(Cc3cccc4ccccc34)cc21`, which Emax [7] is on record?
A: The Emax was 15%.

Q: What about the EC50 [2] of the same compound?
A: Its EC50 is “Not Active”.

Q: And the Emax [3]?
A: Its Emax is 93%.

Q: How did the pEC50 [8] turn out when `Cc1cc(O)cc(C)c1C[C@H](N)C(=O)N[C@@H]1CCNc2ccc(CC3Cc4ccccc4C3)cc21` was run?
A: The pEC50 was 9.62.

Q: What about the pKi [4] of the same compound?
A: Its pKi is 8.92.

Q: And the EC50 [1]?
A: The EC50 was “Not Active”.

Q: And the pEC50 ([2]; read-out: EC50)?
A: The pEC50 was 7.17.

Q: And the Emax [3]?
A: The Emax was 86%.

Q: And the Emax [9]?
A: Its Emax is 38%.

Q: And the pKi [10]?
A: Its pKi is 9.80.

Q: What about the pKi [6] of the same compound?
A: Its pKi is 8.39.

Q: How did the Time [11] turn out when `Cc1cc(O)cc(C)c1C[C@H](N)C(=O)N[C@@H]1CCNc2ccc(Cc3ccccc3)cc21` was run?
A: The Time was 60 min.

Q: What about the Activity [12] of the same compound?
A: The Activity was “Dose-dependent effect”.

Q: And the ED50 ([12]; C57BL/6, Tail, 0.5 h)?
A: Its ED50 is 3 mg/kg.

Q: What about the Activity [13] of the same compound?
A: The Activity was “inactive”.

Q: How did the Activity [14] turn out when `CN1CC[C@]23c4c5ccc(O)c4O[C@H]2[C@@H](O)C=C[C@H]3[C@H]1C5` was run?
A: The Activity was “Active”.
